The text below walks through data of ChEMBL document CHEMBL2434823, “Design, synthesis and biological activities of some 7-aminocephalosporanic acid derivatives” (Eur J Med Chem, 2013).

Experiment [1] deals with Yersinia pseudotuberculosis. Description: Antimicrobial activity against Yersinia pseudotuberculosis ATCC 911. In kind it is functional. The method, boiled down:
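Compounds were dissolved in […] as 20.000 µg/mL stocks. Ampicillin (10 µg) was the reference antibacterial, and DMSO diluted 1:10 was the solvent control.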

For a further experiment, the system named is Staphylococcus aureus. Description: Antimicrobial activity against Staphylococcus aureus ATCC 25923. In kind it is functional. In a few lines: (§1)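 Compound stocks were 20.000 µg/mL in hexane. DMSO diluted 1:10 served as the solvent control, and ampicillin was the reference drug.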
Experiment [2] concerns Bacillus cereus. Description: Antimicrobial activity against Bacillus cereus 702 Roma. In kind it is functional. The method, boiled down:
as §1

The test system of experiment [3] is Mycolicibacterium smegmatis. Description: Antimicrobial activity against Mycobacterium smegmatis ATCC 607. In kind it is functional.
The subject of a further experiment is Enterococcus faecalis. Description: Antimicrobial activity against Enterococcus faecalis ATCC 29212. In kind it is functional. In a few lines: as §1
Another experiment has as its system Pseudomonas aeruginosa. Description: Antimicrobial activity against Pseudomonas aeruginosa ATCC 43288. In kind it is functional. In a few lines: as §1
Another experiment deals with Saccharomyces cerevisiae. Description: Antimicrobial activity against Saccharomyces cerevisiae RSKK 251. In kind it is functional.
Another experiment has as its system Candida albicans. Description: Antimicrobial activity against Candida albicans ATCC 60193. In kind it is functional.
For experiment [4], the target named is Urease (Canavalia ensiformis) (UniProt P07374). Description: Inhibition of jack bean urease using urea as substrate assessed as ammonia production at 250 ug/ml after 15 mins relative to control. In a few lines:
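Jack bean urease in pH 8.2 buffer (100 mM urea, 0.01 M K2HPO4, 1 mM EDTA, 0.01 M LiCl) was incubated with compound for 15 min at room temperature. Ammonia was measured by the indophenol method (phenol/nitroprusside, then NaOH/NaOCl) at A625 after 20 min. Inhibition % = 100 − (OD test/OD control)×100. […] Thiourea was the standard.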

In experiment [5] the test system is Bacillus cereus. Description: Inhibition of Bacillus cereus metallo beta-lactamase assessed as nitrocefin substrate hydrolysis at 1 mM after 20 mins. In a few lines:
(§2)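 Commercial B. cereus metallo-β-lactamase (1.5 µM solution) was combined with nitrocefin (150 µM solution) and compound in 25 mM PIPES pH 7.0 containing 100 µM ZnSO4. A486 was read continuously for 20 min at 37 °C. Residual activity was taken relative to the no-inhibitor control, in triplicate. Screening used 1 mM final; IC50 came from a concentration series. HgCl2 was the positive control.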

Experiment [6] can be described thus: Inhibition of Bacillus cereus metallo beta-lactamase assessed as nitrocefin substrate hydrolysis after 20 mins. In a few lines:
as §2

pIC50: −log10 of the molar value. Active and inactive are the calls of the source. The rule behind the calls is not given here.

Chain of Urease (Canavalia ensiformis) (P07374 whole entry, looked up): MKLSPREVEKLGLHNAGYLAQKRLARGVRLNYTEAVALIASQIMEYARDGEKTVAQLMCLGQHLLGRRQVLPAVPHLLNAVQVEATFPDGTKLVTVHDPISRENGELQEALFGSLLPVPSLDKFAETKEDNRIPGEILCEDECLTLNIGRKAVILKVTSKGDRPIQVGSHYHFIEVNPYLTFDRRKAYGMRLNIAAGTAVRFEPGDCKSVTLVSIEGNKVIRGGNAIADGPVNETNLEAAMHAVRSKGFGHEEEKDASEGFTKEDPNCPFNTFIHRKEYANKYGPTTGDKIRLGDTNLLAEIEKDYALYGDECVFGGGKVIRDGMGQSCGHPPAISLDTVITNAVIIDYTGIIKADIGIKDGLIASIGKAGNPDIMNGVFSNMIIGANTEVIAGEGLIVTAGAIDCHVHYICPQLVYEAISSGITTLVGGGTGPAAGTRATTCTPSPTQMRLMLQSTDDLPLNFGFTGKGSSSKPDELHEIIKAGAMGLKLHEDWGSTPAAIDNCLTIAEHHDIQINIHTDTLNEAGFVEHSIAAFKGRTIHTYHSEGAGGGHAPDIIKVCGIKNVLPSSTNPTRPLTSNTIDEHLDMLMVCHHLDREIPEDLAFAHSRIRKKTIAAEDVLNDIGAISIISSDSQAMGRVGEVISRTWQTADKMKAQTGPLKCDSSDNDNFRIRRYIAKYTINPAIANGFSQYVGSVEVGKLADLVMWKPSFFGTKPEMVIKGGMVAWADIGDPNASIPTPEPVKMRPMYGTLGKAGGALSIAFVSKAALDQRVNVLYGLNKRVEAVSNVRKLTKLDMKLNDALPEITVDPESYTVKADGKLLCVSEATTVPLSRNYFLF

Regarding `CC(=O)OCC1=C(C(=O)O)N2C(=O)[C@@H](NS(=O)(=O)c3ccc(NC(=S)NCc4ccccc4)cc3)[C@H]2SC1`, the “inhibition zone (IZ)” value in [1] is 8 mm; in the experiment with Staphylococcus aureus it was 15 mm; in the experiment with Bacillus cereus [2], 8 mm; in experiment [3], 16 mm; with Enterococcus faecalis, 10 mm; in the experiment with Pseudomonas aeruginosa, 6 mm. In addition, the “inhibition zone (IZ)” value stood at 10 mm in the experiment on Saccharomyces cerevisiae and 8 mm with Candida albicans.

Usually inhibition stands for the relative decrease from the control value, in per cent. Turning to `O=S(=O)(Cl)c1ccc(NC(=S)Nc2ccccc2)cc1`, in [4], the inhibition turned out to be 21%. Besides, the “inhibition zone (IZ)” value (in experiment [1]; in the experiment with Bacillus cereus [2]; in [3]; in the experiment on Enterococcus faecalis; in the experiment on Pseudomonas aeruginosa) was “inactive” in each case. Further, the “inhibition zone (IZ)” value worked out at 6 mm with Staphylococcus aureus, 15 mm in the experiment on Saccharomyces cerevisiae and 8 mm with Candida albicans.

Regarding `CC(=O)OCC1=C(C(=O)O)N2C(=O)[C@@H](NS(=O)(=O)c3ccc(NC(=O)Nc4ccccc4)cc3)[C@H]2SC1`, the “inhibition zone (IZ)” value in experiment [1] is 8 mm; in the experiment with Staphylococcus aureus, 15 mm; in the experiment with Bacillus cereus [2] it was 10 mm; in experiment [3], 10 mm; in the experiment on Enterococcus faecalis it was 8 mm; in the experiment with Pseudomonas aeruginosa, 6 mm. The “inhibition zone (IZ)” value with Saccharomyces cerevisiae and in the experiment with Candida albicans was 8 mm in each case.

For `O=S(=O)(Cl)c1ccc(/N=c2/sc(-c3ccc(Cl)cc3)cn2Cc2ccccc2)cc1`, the “inhibition zone (IZ)” value (in experiment [1]; with Pseudomonas aeruginosa) was “inactive” in each case. Besides, the “inhibition zone (IZ)” value in the experiment on Staphylococcus aureus is recorded as 16 mm; in the experiment on Bacillus cereus [2], 6 mm; in experiment [3], 10 mm; in the experiment on Enterococcus faecalis, 18 mm; in the experiment with Saccharomyces cerevisiae, 20 mm; with Candida albicans, 10 mm.

Regarding `CC(=O)OCC1=C(C(=O)O)N2C(=O)[C@@H](NS(=O)(=O)c3ccc([N+](=O)[O-])cc3)[C@H]2SC1`, the inhibition was 28% in experiment [4] and 18% with Bacillus cereus [5]. The “inhibition zone (IZ)” value (in [1]; in experiment [3]; in the experiment on Saccharomyces cerevisiae; with Candida albicans) was “inactive” each time. For the same compound, the results for the “inhibition zone (IZ)” value in the experiment on Staphylococcus aureus, with Bacillus cereus [2] and in the experiment on Enterococcus faecalis were 23 mm, 8 mm and 6 mm, respectively.

`O=S(=O)(Cl)c1ccc(NC(=S)NCc2ccccc2)cc1`: the “inhibition zone (IZ)” value in [1] is 25 mm; in the experiment on Staphylococcus aureus, 30 mm; in the experiment on Bacillus cereus [2], 18 mm; in experiment [3], 17 mm; with Enterococcus faecalis, 16 mm; in the experiment on Pseudomonas aeruginosa, 20 mm. Besides, the “inhibition zone (IZ)” value in the experiment with Saccharomyces cerevisiae and in the experiment with Candida albicans was 8 mm each time.

Regarding `O=C(NCc1ccccc1)Nc1ccc(S(=O)(=O)Cl)cc1`, the inhibition in [4] was 23%. The “inhibition zone (IZ)” value was 25 mm in experiment [1]; 30 mm with Staphylococcus aureus; 18 mm with Bacillus cereus [2]; 15 mm in experiment [3]; 16 mm in the experiment with Enterococcus faecalis; 20 mm in the experiment on Pseudomonas aeruginosa. The figures for the “inhibition zone (IZ)” value with Saccharomyces cerevisiae and in the experiment on Candida albicans were 20 mm and 18 mm, respectively.

As to `O=C(Cl)CN1CCN(c2ccc([N+](=O)[O-])cc2F)CC1`, the inhibition in [4] is 25%. For the same compound, the “inhibition zone (IZ)” value (in experiment [1]; in experiment [3]; with Pseudomonas aeruginosa) was “inactive” in each case. Further, the “inhibition zone (IZ)” value is on record as 15 mm in the experiment on Staphylococcus aureus; 8 mm with Bacillus cereus [2]; 8 mm in the experiment with Enterococcus faecalis; 30 mm with Saccharomyces cerevisiae; 15 mm in the experiment with Candida albicans.

As to `CC(=O)OCC1=C(C(=O)O)N2C(=O)[C@@H](NS(=O)(=O)c3ccc(NC(=O)NCc4ccccc4)cc3)[C@H]2SC1`, the “inhibition zone (IZ)” value in [1] worked out at 10 mm; in the experiment on Staphylococcus aureus, 18 mm; with Bacillus cereus [2], 10 mm; in [3], 14 mm; in the experiment on Enterococcus faecalis, 10 mm; with Pseudomonas aeruginosa it was 8 mm. Besides, the “inhibition zone (IZ)” value in the experiment on Saccharomyces cerevisiae and in the experiment on Candida albicans was 10 mm in each case.

As to `O=S(=O)(Cl)c1ccc(/N=c2/sc(-c3ccc(Cl)cc3)cn2-c2ccccc2)cc1`, in [4], the inhibition amounted to 3%. Further, the “inhibition zone (IZ)” value (in [1]; in the experiment on Pseudomonas aeruginosa) was “inactive” each time. Further, the “inhibition zone (IZ)” value came out at 18 mm in the experiment on Staphylococcus aureus; 8 mm in the experiment on Bacillus cereus [2]; 12 mm in [3]; 8 mm in the experiment with Enterococcus faecalis; 22 mm in the experiment with Saccharomyces cerevisiae; 10 mm with Candida albicans.

For `O=C1CN(Cc2ccccc2)/C(=N\c2ccc(S(=O)(=O)Cl)cc2)S1`, the “inhibition zone (IZ)” value (in experiment [1]; in the experiment with Pseudomonas aeruginosa) was “inactive” each time. The “inhibition zone (IZ)” value in the experiment with Staphylococcus aureus is 18 mm; with Bacillus cereus [2], 10 mm; in experiment [3] it was 12 mm; in the experiment on Enterococcus faecalis, 10 mm; in the experiment on Saccharomyces cerevisiae it was 18 mm; in the experiment on Candida albicans, 10 mm.

For `Nc1ccc(S(=O)(=O)Cl)cc1`, the “inhibition zone (IZ)” value was 12 mm in [1]; 18 mm in the experiment on Staphylococcus aureus; 15 mm with Bacillus cereus [2]; 10 mm in experiment [3]; 12 mm in the experiment on Enterococcus faecalis; 28 mm with Pseudomonas aeruginosa. In addition, the results for the “inhibition zone (IZ)” value in the experiment with Saccharomyces cerevisiae and in the experiment on Candida albicans were 20 mm and 13 mm, respectively.

In general, pIC50 refers to the negative decadic logarithm of the IC50, by convention in mol/L. Take MERCURIC CHLORIDE [listing 1 of 2 here]: in [6], the pIC50 was 4.03.

For the compound MERCURIC CHLORIDE [listing 2 of 2 here], the inhibition in the experiment with Bacillus cereus [5] was 76%.

`CC(=O)OCC1=C(C(=O)O)N2C(=O)[C@@H](NS(=O)(=O)c3ccc(NC(=S)Nc4ccccc4)cc3)[C@H]2SC1`: the “inhibition zone (IZ)” value in experiment [1] is recorded as 10 mm; in the experiment on Staphylococcus aureus it was 18 mm; in the experiment on Bacillus cereus [2], 12 mm; in [3], 18 mm; in the experiment on Enterococcus faecalis, 10 mm; in the experiment on Pseudomonas aeruginosa, 8 mm. The figures for the “inhibition zone (IZ)” value with Saccharomyces cerevisiae and in the experiment with Candida albicans were 22 mm and 14 mm, respectively.

Regarding `O=S(=O)(Cl)c1ccc(/N=c2/oc(-c3ccc(Cl)cc3)cn2Cc2ccccc2)cc1`, the inhibition in experiment [4] stood at 21%. Further, the “inhibition zone (IZ)” value (in experiment [1]; in the experiment on Pseudomonas aeruginosa) was “inactive” each time. The “inhibition zone (IZ)” value in the experiment on Staphylococcus aureus is given as 18 mm; in the experiment with Bacillus cereus [2] it was 6 mm; in experiment [3], 12 mm; in the experiment on Enterococcus faecalis it was 8 mm; in the experiment on Saccharomyces cerevisiae it was 10 mm; with Candida albicans, 8 mm.

As to `CC(=O)OCC1=C(C(=O)O)N2C(=O)[C@@H](NS(=O)(=O)c3ccc(/N=c4/sc(-c5ccc(Cl)cc5)cn4-c4ccccc4)cc3)[C@H]2SC1`, in experiment [4], the inhibition was determined as 15%. Moreover, the “inhibition zone (IZ)” value in experiment [1] is recorded as 6 mm; in the experiment with Bacillus cereus [2], 8 mm; in experiment [3], 16 mm; in the experiment with Pseudomonas aeruginosa, 6 mm; in the experiment on Saccharomyces cerevisiae, 14 mm; with Candida albicans it was 10 mm. Besides, the “inhibition zone (IZ)” value in the experiment with Staphylococcus aureus and in the experiment with Enterococcus faecalis was “inactive” throughout.

For the compound `CC(=O)OCC1=C(C(=O)O)N2C(=O)[C@@H](NS(=O)(=O)c3ccc(/N=C4/SC(=O)CN4Cc4ccccc4)cc3)[C@H]2SC1`, the “inhibition zone (IZ)” value in experiment [1] is 8 mm; with Staphylococcus aureus, 22 mm; in the experiment on Bacillus cereus [2] it was 8 mm; in experiment [3], 16 mm; with Enterococcus faecalis, 10 mm; with Pseudomonas aeruginosa, 8 mm. Also, the figures for the “inhibition zone (IZ)” value in the experiment on Saccharomyces cerevisiae and with Candida albicans were 18 mm and 10 mm, respectively.

For the compound `CN[C@@H]1[C@H](O[C@H]2[C@H](O[C@H]3[C@H](O)[C@@H](O)[C@H](N=C(N)N)[C@@H](O)[C@@H]3N=C(N)N)O[C@@H](C)[C@]2(O)C=O)O[C@@H](CO)[C@H](O)[C@H]1O` [STREPTOMYCIN], the “inhibition zone (IZ)” value in [3] turned out to be 35 mm.

Regarding `CC(=O)OCC1=C(C(=O)O)N2C(=O)[C@@H](NS(=O)(=O)c3ccc(N)cc3)[C@H]2SC1`, in experiment [4], the inhibition stood at 1%. In addition, the “inhibition zone (IZ)” value in [1] is 12 mm; with Staphylococcus aureus, 20 mm; in the experiment on Bacillus cereus [2], 18 mm; in [3], 12 mm; with Enterococcus faecalis it was 16 mm; with Pseudomonas aeruginosa it was 30 mm. The “inhibition zone (IZ)” value with Saccharomyces cerevisiae was 20 mm; in the experiment on Candida albicans, 14 mm.
